Source: PubChem (The Scripps Research Institute Molecular Screening Center)
Only some compounds are listed: those with a hit (about 4.3% of all), similar ones and a draw of the others.
OX1R antag-1: antagonists of human orexin 1 receptor. CHO/OX1R cells, Fluo-8 calcium fluorescence, orexin A. AID 434989. 0.43% of 330,000 active. O43613. inhibition, % at 5 µM;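 active = inhibition above its plate's threshold, mean inhibition of all tested compounds on the plate plus 3 SD, cut at about 37% in these data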;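 also: 0% = orexin A challenge wells and 100% = SB-334867-A antagonist wells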
OX1R antag-2: antagonists of human orexin 1 receptor (OX1R). OX1R-expressing cells, FRET antagonist read-out. inhibition, % at 6.6 µM. O43613. AID 485270. 1.8% of 330,000 active; in the data active = inhibition mostly above about 38%, no sharp cut-off; inactive = mostly below about 40%;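 also: 0% = agonist challenge alone and 100% = reference antagonist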
TAAR1 antagonist: antagonists of human TAAR1 | CHO RD-HGA16 TAAR1, Fluo-8 calcium fluorescence, antagonist | inhibition, % at 3 µM | 1.5% of 360,000 active | AID 624466;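 active = inhibition above a per-plate cutoff, the mean inhibition of test compounds on that plate plus 3 SD, cut at about 49% in these data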;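 also: 0% = DMSO plus EC80 beta-PEA response and 100% = DMSO alone without agonist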
Target sequence (Q96RJ0 whole entry, looked up): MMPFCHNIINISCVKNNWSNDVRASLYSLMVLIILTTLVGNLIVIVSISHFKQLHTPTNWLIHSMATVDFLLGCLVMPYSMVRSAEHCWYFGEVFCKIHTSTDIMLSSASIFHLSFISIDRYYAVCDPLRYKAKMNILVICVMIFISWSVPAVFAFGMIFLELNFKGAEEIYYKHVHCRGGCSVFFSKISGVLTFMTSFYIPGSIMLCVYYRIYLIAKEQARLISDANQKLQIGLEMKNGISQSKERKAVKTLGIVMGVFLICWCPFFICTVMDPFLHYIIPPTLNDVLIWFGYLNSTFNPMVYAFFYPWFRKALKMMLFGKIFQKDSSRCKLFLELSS
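Assay system: CHO-derived RD-HGA16 cells stably expressing human TAAR1 plus Gα16. Timing: 140 s kinetic read after compound, 140 s after agonist. Technique: kinetic Fluo-8 calcium fluorescence measurement. Measure: % inhibition of agonist calcium response.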
CHO parental Ca: signal in parental CHO cells, OX1R antagonist counter-screen; parental CHO-K1, ATP-induced calcium, Fluo-8 fluorescence; inhibition, % at 5.6 µM; 0.63% of 330,000 active;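 active = inhibition above that plate's mean sample inhibition plus 3 SD, cut at about 26% in these data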;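 also: 0% = ATP-challenged DMSO wells and 100% = DMSO wells without ATP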
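Material: Parental CHO cells | Reagent: ATP | Compound dosing: Single nominal dose of 5.6 µM per compound | Detection: Intracellular calcium via Fluo-8 no-wash fluorescent dye | Read-out: % inhibition of ATP-induced calcium mobilization | Benchmarks: Low control ATP plus DMSO, high control DMSO only | Replicates: Singlicate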
GalR3 antag: human GalR3 antagonism. AID 651719. 0.44% of 360,000 active. inhibition, % at 3 µM. O60755. HEK293 GalR3-CNG cAMP membrane potential fluorescence; galR3 body fused to GalR1 C-terminus;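 active = inhibition above the screen-wide average plus 3 SD, cut at about 13% in these data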;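 also: forskolin and galanin both at EC90 stimulate the cells; cAMP rise reported by CNG channel membrane potential dye signal; 0% = forskolin plus galanin with DMSO and 100% = forskolin alone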
Target sequence (O60755 1-299 limits assumed): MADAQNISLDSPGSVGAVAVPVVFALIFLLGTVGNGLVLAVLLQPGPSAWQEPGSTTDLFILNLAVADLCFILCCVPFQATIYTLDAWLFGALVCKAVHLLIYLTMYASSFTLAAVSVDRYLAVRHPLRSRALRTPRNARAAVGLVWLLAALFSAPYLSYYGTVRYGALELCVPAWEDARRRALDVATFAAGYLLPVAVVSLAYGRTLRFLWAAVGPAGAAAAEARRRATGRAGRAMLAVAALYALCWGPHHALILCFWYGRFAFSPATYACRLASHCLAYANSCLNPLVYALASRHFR
TAAR1 ag: human TAAR1 agonism; Q96RJ0; CHO RD-HGA16 TAAR1, Fluo-8 calcium fluorescence; vehicle wells 0%, saturating PEA agonist 100%; activation, % at 3 µM; 0.99% of 360,000 active;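 active = activation above the mean activation of all test compounds in the run plus 3 SD, cut at about 38% in these data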
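Signal – calcium-sensitive Fluo-8 signal, excitation 470-495, emission 515-575 nm · System – RD-HGA16 (CHO) cells co-expressing Gα16 and hTAAR1 · Incubation – 17-24 h seeding, 75 min 37 °C dye, 30 min RT · Compound dosing – 3 µM single concentration · Repeats – no replicates (n 1)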
* = called active by the depositor.

What do the screens show for `Cc1ccc(NC(=O)/C=C/c2ccc(S(=O)(=O)N3CCOCC3)cc2)cc1S(=O)(=O)N(C)C`?
TAAR1 antagonist: 66*; GalR3 antag: -7; TAAR1 ag: 22

How did CCOC(=O)CCCCCC(=O)Nc1ccc2c(c1)C(=O)N([C@H](C)CO)C[C@H](C)[C@H](CN(C)C(=O)C1CCCCC1)OCCCC[C@@H](C)O2 do in these assays?
TAAR1 antagonist: 12; GalR3 antag: -6; TAAR1 ag: -1

How did CN1CCN(c2ccccc2NC(=O)c2ccc3c(c2)OCCO3)CC1 do in these assays?
OX1R antag-1: -32; OX1R antag-2: 22; TAAR1 antagonist: -5; CHO parental Ca: -13; GalR3 antag: -8; TAAR1 ag: -1

Results for COC(=O)[C@]12CCCCC=C1N(Cc1ccc3c(c1)OCO3)C(=O)[C@H](CC(=O)N1CCCCC1)C2 ?
TAAR1 antagonist: 52*; GalR3 antag: 4; TAAR1 ag: 12

Results for C=CCn1c(SC)nnc1-c1cccc([N+](=O)[O-])c1 ?
OX1R antag-1: -3; OX1R antag-2: 53*; TAAR1 antagonist: 5; CHO parental Ca: -7; GalR3 antag: -10; TAAR1 ag: -1

What do the screens show for `COc1ccc(N2CCN(Cc3nc4c(c(=O)n(C)c(=O)n4C)n3CC(C)=O)CC2)cc1`?
OX1R antag-1: 2; OX1R antag-2: 0; TAAR1 antagonist: -10; CHO parental Ca: -3; GalR3 antag: -7; TAAR1 ag: 2

What do the screens show for `CCOC(=O)C1CCCN(Cc2nc3ccc([N+](=O)[O-])cc3c(=O)n2-c2ccc(OC)cc2OC)C1` (stereo not drawn)?
OX1R antag-1: -12; OX1R antag-2: 48; TAAR1 antagonist: 69*; CHO parental Ca: -10; GalR3 antag: -2; TAAR1 ag: 46*

What do the screens show for `Cc1[nH]nc(SCC(=O)NCc2ccccc2)c1[N+](=O)[O-]`?
OX1R antag-1: -9; OX1R antag-2: 6; TAAR1 antagonist: 1; CHO parental Ca: -8; GalR3 antag: -10; TAAR1 ag: -3

How did C=CCN(c1ccccc1)S(=O)(=O)c1cccc(C(=O)NCC(c2cccs2)N2CCOCC2)c1 (stereo not drawn) do in these assays?
OX1R antag-1: 4; OX1R antag-2: 39*; TAAR1 antagonist: -13; CHO parental Ca: -34; GalR3 antag: 0; TAAR1 ag: 0

What do the screens show for `COc1ccccc1CNC(=O)COC(=O)c1ccc(C)c(S(=O)(=O)N2CCCCC2)c1`?
OX1R antag-1: -28; OX1R antag-2: 26; TAAR1 antagonist: -1; CHO parental Ca: -24; GalR3 antag: -1; TAAR1 ag: -1

Results for CC(=O)c1ccc(NC(=O)C2CC2c2ccccc2)cc1 (stereo not drawn) ?
OX1R antag-1: 5; OX1R antag-2: 14; TAAR1 antagonist: -16; CHO parental Ca: -17; GalR3 antag: -4; TAAR1 ag: 0

How did O=C1OC[C@@H]2CCCN2C(=O)[C@@H](CC(=O)N(CCO)Cc2ccccc2)C/C=C\C[C@@H]1Cc1ccc(F)cc1 do in these assays?
OX1R antag-1: 13; OX1R antag-2: 23; TAAR1 antagonist: 54*; CHO parental Ca: -15; GalR3 antag: -3; TAAR1 ag: 26

How did CCn1c2ccccc2c2cc(/C=N/NC(=O)c3ccccc3C)ccc21 do in these assays?
OX1R antag-1: -28; OX1R antag-2: 21; TAAR1 antagonist: -3; CHO parental Ca: -23; GalR3 antag: -2; TAAR1 ag: 6

Results for Cc1nnc(NC(=O)C2CCN(S(=O)(=O)c3cc([N+](=O)[O-])ccc3Cl)CC2)o1 ?
OX1R antag-1: -6; OX1R antag-2: 28*; TAAR1 antagonist: -15; CHO parental Ca: -8; GalR3 antag: 0; TAAR1 ag: -3

What do the screens show for `O=C1NC(=O)C(CSc2ccccc2)(c2ccccc2)N1` (stereo not drawn)?
TAAR1 antagonist: 7; GalR3 antag: -6; TAAR1 ag: 1

What do the screens show for `CC(Nc1nc(N2CCNCC2)nc2ccccc12)c1ccccc1` (stereo not drawn)?
OX1R antag-1: -30; OX1R antag-2: 12; TAAR1 antagonist: 39; CHO parental Ca: -18; GalR3 antag: -13; TAAR1 ag: 39*

How did Cc1ccc(NC(=O)c2oc3ccc(S(=O)(=O)N4CCOCC4)cc3c2C)cc1C do in these assays?
OX1R antag-1: -6; OX1R antag-2: 18; TAAR1 antagonist: 47; CHO parental Ca: 0; GalR3 antag: -6; TAAR1 ag: 15

What do the screens show for `COCCN(C(=O)Cc1cccs1)C(C(=O)NCc1ccc(OC)cc1)c1ccc(OC)cc1` (stereo not drawn)?
OX1R antag-1: -4; OX1R antag-2: 15; TAAR1 antagonist: -1; CHO parental Ca: -20; GalR3 antag: -6; TAAR1 ag: 9

How did Brc1cccc(-c2n[nH]c(-c3ccccc3)n2)c1 do in these assays?
OX1R antag-1: 63*; OX1R antag-2: 71*; TAAR1 antagonist: 18; CHO parental Ca: 97*; GalR3 antag: -4; TAAR1 ag: 4

What do the screens show for `CC(C)[C@H](NS(=O)(=O)c1ccccc1F)C(=O)NC1CCCCC1`?
OX1R antag-1: 29; OX1R antag-2: 39*; TAAR1 antagonist: -9; CHO parental Ca: -11; GalR3 antag: -6; TAAR1 ag: 5

How did O=C(COc1ccc(Br)cc1)Nc1ccncc1 do in these assays?
OX1R antag-1: 18; OX1R antag-2: 22; TAAR1 antagonist: -1; CHO parental Ca: 10; GalR3 antag: -1; TAAR1 ag: 4

How did COc1ccc(Br)cc1/C=N/NC(=O)c1ccc(OC)c(OC)c1 do in these assays?
OX1R antag-1: -16; OX1R antag-2: 43*; TAAR1 antagonist: -14; CHO parental Ca: -2; GalR3 antag: -5; TAAR1 ag: 10

What do the screens show for `CN(C)S(=O)(=O)c1ccc2c(c1)/C(=C/c1cc3c([nH]1)CCCC3)C(=O)N2`?
OX1R antag-1: 29; OX1R antag-2: -3; TAAR1 antagonist: 43; CHO parental Ca: 36*; TAAR1 ag: 21

Results for COc1cccc(-c2csc(NC(=O)Nc3ccccc3)n2)c1 ?
OX1R antag-1: 45*; OX1R antag-2: 74*; TAAR1 antagonist: 35; CHO parental Ca: 32*; GalR3 antag: -3; TAAR1 ag: 9

Results for CC(C)c1ccc2c(c1)CCC1C(C)(CN)CCCC21C (stereo not drawn) ?
OX1R antag-1: -4; OX1R antag-2: 2; TAAR1 antagonist: 6; CHO parental Ca: 3; GalR3 antag: -7; TAAR1 ag: 39*

How did Cc1cnc(NC(=O)c2ccc(-c3ccc([N+](=O)[O-])cc3)o2)s1 do in these assays?
OX1R antag-1: -11; OX1R antag-2: 11; TAAR1 antagonist: 16; CHO parental Ca: -7; GalR3 antag: -3; TAAR1 ag: 2

Results for COc1ccc(CCNC(=O)C(=O)NCCC2CCCCN2S(=O)(=O)c2cccs2)cc1 (stereo not drawn) ?
OX1R antag-1: -12; OX1R antag-2: 29; TAAR1 antagonist: 23; CHO parental Ca: -20; GalR3 antag: -5; TAAR1 ag: 6

Results for CC1CCN(C(=O)CSc2nnc3ccc(-c4cccnc4)nn23)CC1 ?
OX1R antag-1: -24; OX1R antag-2: 35*; TAAR1 antagonist: -2; CHO parental Ca: -10; GalR3 antag: -5; TAAR1 ag: -1
